INS promoter act: activators of insulin promoter-driven GFP, primary screen, imaging, TRM-6 cells, eGFP reporter, cell count; plate-scaled: unstimulated 0, stimulated control 100; AID 1296, 2008; hit rate 0.81% among 130,000; activation, % at 2 µM;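 active = activation at 2 µM above a set limit, confirmed on inspection of the cell images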;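 also: share of cells whose green reporter signal exceeds an intensity cutoff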
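material = TRM-6 human fetal islet cells, insulin promoter–eGFP reporter | input = 1,000 TRM-6 cells seeded per well | benchmarks = stimulated versus unstimulated wells as plate controls | measured by = automated fluorescence imaging of paraformaldehyde-fixed, Hoechst-counterstained cells, green channel | schedule = compound exposure 48 h, 37 °C | reagent = tamoxifen at 0.75 µM added at seeding for reporter induction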
The depositor's hits bear a star. This excerpt belongs to a sample that is enriched for hits.

SMILES	INS promoter act
O=C(c1ccccc1)c1nc2c(n1O)CCCCC2	106
Cc1c(=O)n(OCc2ccccc2)c2ccccc2[n+]1[O-]	356
CCSc1nnc(NC(=O)[C@@H](NC(=O)c2ccccc2F)C(C)C)s1	-8
CCOC(=O)c1cc2ccc(OC)cc2oc1=O	5
Cc1nn(C(=O)CCCn2cc([N+](=O)[O-])cn2)c(C)c1Cl	-6
Cc1cc(C)c(S(=O)(=O)NCC2CCC(C(=O)NCCCN3CCOCC3)CC2)c(C)c1 (centres undefined)	4
CCOC(=O)c1oc2cccc(OC(C)=O)c2c1C	286
Cc1ccc2c(Cl)c(C(=O)Nc3cccnc3)sc2c1	0
COc1ccc(CNC(=O)C/C(C)=N/NC(=O)COc2ccc(C)cc2Br)cc1	3
CC1CCCCC1NC(=O)/C(C#N)=C/c1ccccc1F (centres undefined)	-7
Cn1nnc2cc(C(=O)N3CCC(c4ccccc4)C3)ccc21 (centres undefined)	348
CCOC(=O)c1cc2sc(C)cc2n1CC(=O)N(CC)CC	8
Cc1c(C(=O)N2CCc3ccccc32)cnn1C	0
CCCCNC(=O)CSc1nc2ccsc2c(=O)n1C1CCN(C(=O)OCC)CC1	0
CCc1nnc(NC(=O)C2CCCCN2S(=O)(=O)c2ccccc2)s1 (centres undefined)	6
CCOc1ccc(N2CC(C(=O)Nc3ccccc3F)CC2=O)cc1 (centres undefined)	0
COCCNC(=O)C(OC(=O)CC1Sc2ccccc2NC1=O)c1ccccc1 (centres undefined)	414*
CCN(CC)C(=O)/C(=C\c1ccc(Br)cc1)NC(=O)c1ccccc1OC	-3
c1ccc(-c2cnnc(N3CCCCC3)n2)cc1	10
O=C(O)CCC(=O)N1CCN(c2cccc(Cl)c2)CC1	467*
COc1ccc(N(C)C(=O)CCS(=O)(=O)c2cccc3nonc23)c(OC)c1	3
CN(C)C(=O)C(NC(=O)c1ccccc1)=C(Cl)Cl	-7
CCOc1ccc(NC(=S)N2CCC(C(N)=O)CC2)cc1	-7
CCn1c(SCC(=O)N/N=C/c2cc(OC)c(O)c(OC)c2)nc2ccccc21	-3
Cc1nn2c(-c3cccc(NC(=O)c4ccco4)c3)nnc2c2ccccc12	263
SMILES	INS promoter act
CCc1nc(N)c(C#N)c(-c2ccc(OC)c(OC)c2)c1C	83*
CCOC(=O)C1=C(CSc2nc(-c3ccccc3)ccc2C#N)OC(N)=C(C#N)C1c1ccc(OC)cc1 (centres undefined)	84*
CN(C)c1cc[n+](CC(=O)Nc2ccc(Oc3ccccc3)cc2)cc1	3
N#C/C(=C\c1ccc(N2CCCCC2)o1)C(=O)Nc1cccc(Br)c1	186
CCCc1cc(=O)oc2cc(OCC(=O)OC)cc(OCC(=O)OC)c12	-7
O=C(Nc1ccc2c(c1)OCO2)c1ccc(CN2CCOCC2)cc1	8
CCc1ccccc1N1CC(C(=O)O)CC1=O (centres undefined)	194
O=C(Nc1cccc(-c2nc3cccnc3s2)c1)c1ccco1	481*
COc1cc2c(cc1OC)C(CC#N)=NC(C)(C)C2	6
Cc1nc(N(C)Cc2ccccc2)c2nnn(Cc3ccccc3)c2n1	0
COc1ccc(-c2nn(C)c(=O)c3ccccc23)cc1NC(=O)Cn1nc(-c2ccccc2)c2ccccc2c1=O	-3
COc1ccc(NC(=O)C(NC(=O)CC2NC(=O)NC2=O)c2ccccc2)cc1 (centres undefined)	0
Cc1ccc(C(=O)OCc2nnc(-c3ccc(Br)cc3)o2)cc1	0
O=C(O)C1=C(C(=O)Nc2cccc(C(F)(F)F)c2)CCCC1	7
c1ccc(Cn2nnnc2C(c2cccnc2)N2CCN(C3CCCCC3)CC2)cc1 (centres undefined)	-4
CN(/C(=N\S(=O)(=O)c1ccccc1)c1ccccc1)c1ccc(O)cc1	129
Cc1onc(-c2ccccc2Cl)c1C(=O)N1CCN=C1SCc1cccnc1	-73
COCC(C)n1c(C)cc(C(=O)COC(=O)c2ccc(N3CCCC3=O)cc2)c1C (centres undefined)	10
COc1ccccc1NC(=S)NC(=O)c1ccc(Cn2cc(Br)cn2)cc1	7
Cc1cc(C(=O)O)c(CSCc2cc(C(=O)O)oc2C)o1	3
CSc1ccc(Cl)c(C(=O)OCC(=O)N2CCOCC2)c1	7
C#CCN1C(=O)S/C(=C/C=C/c2ccc(N(C)C)cc2)C1=O	270*
COc1ccccc1/C=C(\NC(=O)c1ccc(OC)c(OC)c1)C(=O)Nc1cc([N+](=O)[O-])ccc1C	-3
Cc1nnc(N2CCOCC2)c2nn(-c3cccc(Cl)c3)c(C)c12	233*
CNS(=O)(=O)c1ccc(Oc2ccc(S(=O)(=O)NC)cc2)cc1	-71
SMILES	INS promoter act
CCOc1ccc2nc(NC(=O)CN3CCC(n4nnc5cc(F)ccc54)CC3)sc2c1	0
Cc1cc(C)cc(-n2nnnc2-c2cn(C)nc2C(F)(F)F)c1	132*
COc1ccc(C(=O)Oc2cccc(/C=N/NC(N)=S)c2)cc1	-10
O=C(O)c1cccc(NC(=O)C2C3C=CC(C3)C2C(=O)O)c1 (centres undefined)	5
COC(=O)c1sc2ccccc2c1-n1cccc1C(=O)C(=O)Nc1ccc(Cl)cc1	8
COC(=O)c1cn(C(=O)OC)c2ccccc12	226
O=S(=O)(c1cccc(S(=O)(=O)N2CCC(Cc3ccccc3)CC2)c1)N1CCOCC1	3
C[C@H](NS(=O)(=O)c1ccccc1)C(=O)OCC(=O)NC(=O)Nc1ccc2c(c1)OCCO2	8
Cc1nnc2n(CCc3ccccc3)c(=O)c3c4c(sc3n12)CCCC4	188
COc1cccc(-n2c(C)nc3cc(C(=O)O)ccc32)c1	-6
CCOc1ccc(N(CC(=O)Nc2ccccc2C(=O)NCc2ccco2)S(C)(=O)=O)cc1	-3
O=C(N/N=C/c1cccs1)c1cc(-c2cccc3ccccc23)n[nH]1	-3
COc1ccc(C2=[N+](C)CCn3cccc32)c(OC)c1	8
COc1cccc(-n2c(Cn3nc(C(F)(F)F)cc3C)n[nH]c2=S)c1	-5
Cc1ccc(CNC(=O)C2CCN(S(=O)(=O)N3CCC4(CC3)OCCO4)CC2)cc1	-6
CCOc1cc(CNCCCN2CCOCC2)ccc1OCC(=O)NC(C)(C)C	-6
Cc1nn(-c2ccccc2)c(C)c1/C=N/NC(=O)c1cc(-c2ccccc2)n[nH]1	125*
Cn1nnnc1SCC(=O)Nc1ccccc1[N+](=O)[O-]	0
O=C(Nc1cccc2c1C(=O)NC2=O)c1ccc(N2C(=O)CCC2=O)cc1	-5
O=C(COc1ccc(Cl)cc1Cl)Nc1c(-c2cccs2)nc2ccccn12	-6
FC(F)(F)c1nnc(-c2ccccc2)nc1N1CCOCC1	0
CCN1C(=O)N(C)C(N(O)C(=O)NC)C1(C)C (centres undefined)	-9
O=C1c2ccccc2C(=O)N1CC(O)CN1CCOCC1 (centres undefined)	533*
NC(=O)[C@@H]1CCCNc2c(I)cc([N+](=O)[O-])cc2C(=O)N[C@@H](Cc2ccccc2)C(=O)N[C@@H](Cc2cnc[nH]2)C(=O)N1	285*
CCOC(=O)CN1C(=O)C(O)(C2CCc3ccccc3C2=O)c2ccccc21 (centres undefined)	-10
SMILES	INS promoter act
COc1ccc(CNC(=O)COc2cc(=O)n(C)c3ccccc23)cc1	-7
CC(C)Cc1ccc(C(C)NC(=O)c2ccc(=O)[nH]c2)cc1 (centres undefined)	350*
CCOc1ccccc1NC(=O)C(NCC1(N2CCCCC2)CCCCC1)c1ccccc1 (centres undefined)	129
O=C(CN1CCc2ccccc2C1)Nc1ccc(F)cc1F	-6
CCC1(CC)C(=O)NC(=O)NC1=Nc1cccc(OC)c1	168*
CCOC(=O)c1c(-c2ccncc2)csc1N	460*
CCOc1ccccc1NC(=O)Cn1c(=O)n(-c2ccc(OC)cc2OC)c(=O)c2c(C)c(C(=O)N(CC)CC)sc21	7
